Data: ChEMBL document CHEMBL4325826, “Identification of a Selective, Non-Prostanoid EP2 Receptor Agonist for the Treatment of Glaucoma: Omidenepag and its Prodrug Omidenepag Isopropyl” (J Med Chem, 2018)
pEC50, pIC50, pKi: −log10 of the molar value. Values belong to the molecule of their own block, whether it stands above or below them. Calls of active or inactive are those of the source. No cut-off for these calls is given here.

What was measured:
[1] = target: T1, Prostaglandin E2 receptor EP2 subtype (Homo sapiens, UniProt P43116); test: Agonist activity at recombinant human EP2 receptor expressed in HEK293 cells assessed as induction of cAMP accumulation after 30 mins; type: functional, cell-based
T1 sequence (P43116 whole entry): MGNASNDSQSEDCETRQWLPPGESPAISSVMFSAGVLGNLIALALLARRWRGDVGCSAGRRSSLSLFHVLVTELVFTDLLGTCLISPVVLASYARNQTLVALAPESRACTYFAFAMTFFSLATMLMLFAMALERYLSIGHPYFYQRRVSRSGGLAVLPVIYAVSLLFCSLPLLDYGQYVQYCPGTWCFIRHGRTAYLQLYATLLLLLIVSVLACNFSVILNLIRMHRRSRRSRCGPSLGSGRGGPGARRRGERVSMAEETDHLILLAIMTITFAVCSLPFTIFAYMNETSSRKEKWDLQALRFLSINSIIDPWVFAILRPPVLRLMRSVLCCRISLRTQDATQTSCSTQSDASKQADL
Method in brief: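 HEK293 cells stably expressing h-EP2 grown in MEM with 10% FBS, seeded at 2 × 10^4 cells/well. Next day switched to serum-free MEM with 500 µM IBMX (final) for 30 min at 37 °C, then test compound in DMSO added for 30 min at 37 °C. Cells lysed, cAMP quantified by EIA or HTRF kit.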

[2] = target: T2, Prostaglandin E2 receptor EP1 subtype (Homo sapiens, UniProt P34995); test: Displacement of [3H]prostaglandin E2 from recombinant human full length EP1 receptor expressed in Chem-1 cell membranes after 60 mins by liquid scintillation counting
T2 sequence (P34995 whole entry): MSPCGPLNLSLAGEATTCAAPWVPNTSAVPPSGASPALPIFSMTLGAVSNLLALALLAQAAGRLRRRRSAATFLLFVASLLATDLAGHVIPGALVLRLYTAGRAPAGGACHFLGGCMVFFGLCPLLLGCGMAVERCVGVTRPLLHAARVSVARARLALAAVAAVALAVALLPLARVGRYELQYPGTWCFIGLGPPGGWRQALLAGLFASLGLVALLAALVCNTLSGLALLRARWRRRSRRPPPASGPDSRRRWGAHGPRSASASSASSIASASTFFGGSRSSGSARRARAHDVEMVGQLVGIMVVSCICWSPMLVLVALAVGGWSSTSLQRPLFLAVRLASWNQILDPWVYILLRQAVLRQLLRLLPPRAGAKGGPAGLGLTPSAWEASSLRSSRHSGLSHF

[3] = target: T1, Prostaglandin E2 receptor EP2 subtype; test: Displacement of [3H]prostaglandin E2 from human EP2 receptor expressed in HEK293 cell membranes after 60 mins by liquid scintillation counting
Cytochrome P450 1A2 [4] = target: T3, Cytochrome P450 1A2 (Homo sapiens, UniProt P05177); test: Induction of CYP1A2 in human Fa2N-4 cells up to 100 uM using phenacetin as substrate incubated for 24 hrs followed by compound replacement for every 24 hrs during 72 hrs incubation period followed by substrate addition for 4 hrs by LC-MS analysis; type: ADME, cell-based
T3 sequence (P05177 whole entry): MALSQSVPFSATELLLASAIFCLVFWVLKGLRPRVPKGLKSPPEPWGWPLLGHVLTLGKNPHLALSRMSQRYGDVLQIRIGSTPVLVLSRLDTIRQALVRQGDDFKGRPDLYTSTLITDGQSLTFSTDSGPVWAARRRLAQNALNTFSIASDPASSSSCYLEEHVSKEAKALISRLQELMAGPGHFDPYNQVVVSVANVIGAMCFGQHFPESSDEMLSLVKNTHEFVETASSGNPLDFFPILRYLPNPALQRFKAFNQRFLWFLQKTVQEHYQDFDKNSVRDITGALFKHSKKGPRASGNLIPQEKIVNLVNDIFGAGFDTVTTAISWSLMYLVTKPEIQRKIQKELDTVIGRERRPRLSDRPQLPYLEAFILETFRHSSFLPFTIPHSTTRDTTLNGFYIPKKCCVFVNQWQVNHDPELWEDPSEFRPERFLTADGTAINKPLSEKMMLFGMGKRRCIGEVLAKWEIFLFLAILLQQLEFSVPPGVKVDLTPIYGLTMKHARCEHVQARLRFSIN
Method in brief: (§1)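 Human Fa2N-4 cells exposed to compound to assess CYP3A4 and CYP1A2 induction. Five concentrations, single experiment in triplicate.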

[5] = Apparent permeability from apical side at pH 7.4 to basolateral side at pH 7.4 in human Caco2 cells a 10 uM after 30 to 120 mins by HPLC-MS analysis; type: ADME, cell-based; details: Caco-2, pH 7.4
[6] = target: Prostaglandin E2 receptor EP4 subtype (Homo sapiens, UniProt P35408); test: Displacement of [3H]prostaglandin E2 from recombinant human full length EP4 receptor expressed in Chem-1 cell membranes after 60 mins by liquid scintillation counting
Chain of Prostaglandin E2 receptor EP4 subtype (P35408 whole entry): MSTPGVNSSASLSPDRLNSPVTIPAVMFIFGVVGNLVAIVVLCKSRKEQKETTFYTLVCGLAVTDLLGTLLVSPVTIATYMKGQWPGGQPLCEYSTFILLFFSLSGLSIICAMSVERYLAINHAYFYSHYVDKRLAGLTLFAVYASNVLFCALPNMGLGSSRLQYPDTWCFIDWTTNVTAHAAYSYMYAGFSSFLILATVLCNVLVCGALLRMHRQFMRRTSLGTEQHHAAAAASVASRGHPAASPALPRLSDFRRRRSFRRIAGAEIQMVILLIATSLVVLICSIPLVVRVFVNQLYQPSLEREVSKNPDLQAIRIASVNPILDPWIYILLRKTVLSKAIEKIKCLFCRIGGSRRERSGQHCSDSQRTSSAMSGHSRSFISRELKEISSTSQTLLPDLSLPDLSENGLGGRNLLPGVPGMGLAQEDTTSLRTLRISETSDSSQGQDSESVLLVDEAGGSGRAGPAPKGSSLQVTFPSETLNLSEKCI

Cytochrome P450 3A4 [7] = target: T4, Cytochrome P450 3A4 (Homo sapiens, UniProt P08684); test: Induction of CYP3A4 in human Fa2N-4 cells up to 100 uM using testosterone as substrate incubated for 24 hrs followed by compound replacement for every 24 hrs during 72 hrs incubation period followed by substrate addition for 4 hrs by LC-MS analysis; type: ADME, cell-based; method in brief: as §1
T4 sequence (P08684 whole entry): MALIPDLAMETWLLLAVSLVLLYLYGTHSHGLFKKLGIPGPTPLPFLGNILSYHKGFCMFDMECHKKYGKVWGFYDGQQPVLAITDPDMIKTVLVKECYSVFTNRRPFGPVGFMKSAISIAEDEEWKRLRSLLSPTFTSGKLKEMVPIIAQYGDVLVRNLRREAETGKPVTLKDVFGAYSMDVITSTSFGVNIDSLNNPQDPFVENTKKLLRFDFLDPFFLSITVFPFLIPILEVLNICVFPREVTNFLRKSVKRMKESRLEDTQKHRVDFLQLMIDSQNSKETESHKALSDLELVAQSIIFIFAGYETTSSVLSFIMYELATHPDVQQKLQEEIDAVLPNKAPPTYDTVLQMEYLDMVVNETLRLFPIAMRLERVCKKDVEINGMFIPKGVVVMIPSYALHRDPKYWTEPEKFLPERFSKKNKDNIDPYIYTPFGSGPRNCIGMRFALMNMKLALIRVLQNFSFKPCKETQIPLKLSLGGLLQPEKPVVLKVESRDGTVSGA

[8] = target: T5, Prostaglandin E2 receptor EP3 subtype (Homo sapiens, UniProt P43115); test: Displacement of [3H]prostaglandin E2 from recombinant human full length EP3 receptor expressed in Chem-1 cell membranes after 60 mins by liquid scintillation counting
T5 sequence (P43115 whole entry): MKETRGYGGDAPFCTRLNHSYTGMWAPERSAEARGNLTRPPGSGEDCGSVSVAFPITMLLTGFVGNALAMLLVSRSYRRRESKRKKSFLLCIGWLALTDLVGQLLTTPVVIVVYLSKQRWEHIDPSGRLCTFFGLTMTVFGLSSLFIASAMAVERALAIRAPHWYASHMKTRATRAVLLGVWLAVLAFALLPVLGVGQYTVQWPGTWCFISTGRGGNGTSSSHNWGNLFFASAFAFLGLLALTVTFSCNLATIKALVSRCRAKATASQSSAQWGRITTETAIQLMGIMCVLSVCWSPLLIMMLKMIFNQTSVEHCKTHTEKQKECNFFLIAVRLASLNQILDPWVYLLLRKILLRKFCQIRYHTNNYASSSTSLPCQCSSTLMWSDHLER

Cynomolgus monkey [9] = test: Reduction of intraocular pressure in ocular normotensive cynomolgus monkey at 0.3 to 1% administered topically to the eyes once daily at around 5 pm from day 1 to day 14 and measured at 10 am at day 8 and 15 post dose; details: Macaca fascicularis
[10] = Apparent permeability from apical side at pH 6.5 to basolateral side at pH 7.4 in human Caco2 cells a 10 uM after 30 to 120 mins by HPLC-MS analysis; type: ADME, cell-based; details: Caco-2, pH 6.5
[11] = Apparent permeability of the compound at 100 uM after 5 hrs by PAMPA; type: ADME
Cytochrome P450 2D6 = Cytochrome P450 2D6 (Homo sapiens, UniProt P10635); test: Inhibition of recombinant human CYP2D6 using 3-(2-(N,N-diethyl-N-methylammonium)ethyl)-7-methoxy-4-methylcoumariniodide fluorescent substrate in presence of NADPH-generating system after 15 mins; type: ADME
Chain of Cytochrome P450 2D6 (P10635 whole entry, canonical isoform): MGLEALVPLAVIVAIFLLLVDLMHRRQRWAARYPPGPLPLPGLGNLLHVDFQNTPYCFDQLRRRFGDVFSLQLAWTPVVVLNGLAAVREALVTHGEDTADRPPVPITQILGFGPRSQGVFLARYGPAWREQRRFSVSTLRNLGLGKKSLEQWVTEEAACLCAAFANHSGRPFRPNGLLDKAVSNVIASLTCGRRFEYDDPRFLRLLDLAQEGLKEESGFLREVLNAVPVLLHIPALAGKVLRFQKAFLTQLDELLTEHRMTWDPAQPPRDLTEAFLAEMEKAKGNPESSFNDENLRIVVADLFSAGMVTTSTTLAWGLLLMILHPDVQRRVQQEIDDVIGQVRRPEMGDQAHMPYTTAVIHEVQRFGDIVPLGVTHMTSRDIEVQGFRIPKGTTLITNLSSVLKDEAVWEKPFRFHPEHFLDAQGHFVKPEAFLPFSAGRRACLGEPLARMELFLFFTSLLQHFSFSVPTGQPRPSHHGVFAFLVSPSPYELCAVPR
Method in brief: (§2)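 Each recombinant human CYP isoform (3A4, 2D6, 2C9, 2C19, 1A2) tested for inhibition by compound.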

Cytochrome P450 1A2 [12] = target: T3, Cytochrome P450 1A2; test: Inhibition of recombinant human CYP1A2 using 3-cyano-7-ethoxycoumarin fluorescent substrate in presence of NADPH-generating system after 15 mins; type: ADME; method in brief: as §2
Cytochrome P450 2C9 = Cytochrome P450 2C9 (Homo sapiens, UniProt P11712); test: Inhibition of recombinant human CYP2C9 using 7-methoxy-4-(trifluoromethyl)coumarin fluorescent substrate in presence of NADPH-generating system after 15 mins; type: ADME; method in brief: as §2
Chain of Cytochrome P450 2C9 (P11712 whole entry): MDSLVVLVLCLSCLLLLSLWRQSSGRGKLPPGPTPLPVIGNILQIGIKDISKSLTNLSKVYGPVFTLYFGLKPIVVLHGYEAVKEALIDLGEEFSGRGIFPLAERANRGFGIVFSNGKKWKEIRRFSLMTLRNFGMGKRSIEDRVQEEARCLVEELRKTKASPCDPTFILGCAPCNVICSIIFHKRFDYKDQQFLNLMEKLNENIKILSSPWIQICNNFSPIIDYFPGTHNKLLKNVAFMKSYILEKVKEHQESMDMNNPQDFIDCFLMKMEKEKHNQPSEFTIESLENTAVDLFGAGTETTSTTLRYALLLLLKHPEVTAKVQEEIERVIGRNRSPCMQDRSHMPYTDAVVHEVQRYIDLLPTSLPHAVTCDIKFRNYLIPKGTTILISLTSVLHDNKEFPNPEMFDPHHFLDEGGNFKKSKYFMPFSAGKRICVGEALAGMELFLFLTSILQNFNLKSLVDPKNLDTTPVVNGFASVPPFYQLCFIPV

[13] = target: T1, Prostaglandin E2 receptor EP2 subtype; test: Potency index, ratio of CP-533,536 EC50 to compound EC50 for recombinant human EP2 receptor expressed in HEK293 cells by cAMP accumulation assay; type: functional, cell-based
[14] = Drug metabolism in human liver microsomes assessed as metabolic rate at 10 uM after 30 mins by HPLC-MS analysis; type: ADME, Microsome; details: 0.5 h
Cytochrome P450 2C19 = Cytochrome P450 2C19 (Homo sapiens, UniProt P33261); test: Inhibition of recombinant human CYP2C19 using 3-cyano-7-ethoxycoumarin fluorescent substrate in presence of NADPH-generating system after 15 mins; type: ADME; method in brief: as §2
Chain of Cytochrome P450 2C19 (P33261 whole entry): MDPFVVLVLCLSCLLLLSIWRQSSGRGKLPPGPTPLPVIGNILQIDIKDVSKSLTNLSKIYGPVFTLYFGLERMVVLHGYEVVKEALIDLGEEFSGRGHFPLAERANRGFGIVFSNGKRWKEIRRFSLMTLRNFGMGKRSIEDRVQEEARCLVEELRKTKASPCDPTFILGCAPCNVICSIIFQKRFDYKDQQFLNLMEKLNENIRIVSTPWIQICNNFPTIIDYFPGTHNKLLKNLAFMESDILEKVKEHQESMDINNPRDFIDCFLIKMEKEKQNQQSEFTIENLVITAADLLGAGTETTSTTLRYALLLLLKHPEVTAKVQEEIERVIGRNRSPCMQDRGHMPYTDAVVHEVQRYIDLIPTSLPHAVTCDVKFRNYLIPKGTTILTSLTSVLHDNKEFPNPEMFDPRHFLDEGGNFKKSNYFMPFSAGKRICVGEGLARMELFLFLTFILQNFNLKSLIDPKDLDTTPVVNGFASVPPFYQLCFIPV

Cytochrome P450 3A4 [15] = target: T4, Cytochrome P450 3A4; test: Inhibition of recombinant human CYP3A4 using 7-benzyloxyquinoline fluorescent substrate in presence of NADPH-generating system after 15 mins; type: ADME; method in brief: as §2
Cynomolgus monkey [16] = test: Reduction of intraocular pressure in ocular normotensive cynomolgus monkey at 0.01% administered topically to the eyes once daily at around 5 pm from day 1 to day 14 and measured at 10 am at day 8 and 15 post dose; details: Macaca fascicularis
Cynomolgus monkey [17] = test: Reduction of intraocular pressure in ocular normotensive cynomolgus monkey administered topically to the eyes once daily at around 5 pm from day 1 to day 14 and measured at […] at day 8 and 15 post dose; type: functional, organism-based; details: Macaca fascicularis

pEC50 [1]: 7.37
Compound: O=C(O)CNc1cccc(CN(Cc2ccc(-n3cncn3)cc2)S(=O)(=O)c2cccnc2)n1

pEC50 [1]: 6.19
Compound: CC(C)(C)C1CCC(CN(Cc2cccc(NCC(=O)O)n2)S(=O)(=O)c2cccnc2)CC1 (stereo unspecified)

pEC50 [1]: 7.12
Compound: O=C(O)CNc1cccc(CN(Cc2ccc(-c3ccc(Cl)cc3)cc2)S(=O)(=O)c2cccnc2)n1

pEC50 [1]: 7.72
Compound: COc1ccc(S(=O)(=O)N(Cc2ccc(C(C)(C)C)cc2)Cc2cccc(NCC(=O)O)n2)cc1

pEC50 [1]: < 6.00
Compound: CC(C)(C)c1ccc(CN(Cc2ccc3ccn(CC(=O)O)c3c2)S(=O)(=O)c2cccnc2)cc1

pEC50 [1]: 6.51
Compound: O=C(O)CNc1cccc(CN(Cc2ccc(-c3ccnnc3)cc2)S(=O)(=O)c2cccnc2)n1

pEC50 [1]: 6.93
Compound: O=C(O)CNc1cccc(CN(CCCCCc2ccccc2)S(=O)(=O)c2cccnc2)n1

pEC50 [1]: 6.21
Compound: CC(C)(C)c1ccc(CN(Cc2cccc(NCC(=O)O)n2)S(=O)(=O)c2cccc(Cl)c2)cc1

pIC50 [2]: > 7.52
Compound: CCCCC[C@H](O)/C=C/[C@H]1[C@H](O)CC(=O)[C@@H]1C/C=C\CCCC(=O)O [DINOPROSTONE]

pEC50 [1]: 6.92
Compound: O=C(O)CNc1cccc(CN(Cc2ccc(C(F)(F)F)cc2)S(=O)(=O)c2cccnc2)n1

pEC50 [1]: 6.55
Compound: CN(CC(=O)O)c1cccc(CN(Cc2ccc(C(C)(C)C)cc2)S(=O)(=O)c2cccnc2)n1

pEC50 [1]: 8.80
Compound: O=C(O)CNc1cccc(CN(Cc2ccc(-c3ccccn3)cc2)S(=O)(=O)c2cccnc2)n1

pKi [3]: 7.82
Compound: CC(C)(C)c1ccc(CN(Cc2cccc3oc(C(=O)O)cc23)S(=O)(=O)c2cccnc2)cc1

pEC50 [1]: 6.44
Compound: CC(C)(C)c1ccc(CN(Cc2csc(NCC(=O)O)n2)S(=O)(=O)c2cccnc2)cc1

pEC50 [1]: < 6.00
Compound: CC(C)(C)c1ccc(CN(Cc2cccc(NCC(=O)O)n2)S(=O)(=O)c2ccccc2Cl)cc1

pKi [3]: 6.36
Compound: CC(C)(C)c1ccc(CN(Cc2ccc3cc(C(=O)O)oc3c2)S(=O)(=O)c2cccnc2)cc1

Activity (Cytochrome P450 1A2 [4]): Not Active
Papp A→B at 10 µM [5]: 0.28 ×10⁻⁶ cm/s
pIC50 [6]: 5.26
Activity (Cytochrome P450 3A4 [7]): Not Active
pIC50 [8]: < 5.00
pEC50 [1]: 8.96
pIC50 [2]: < 5.00
Papp A→B at 10 µM [10]: 0.59 ×10⁻⁶ cm/s
Papp at 5 h, 100 µM [11]: 0.9 ×10⁻⁶ cm/s
pIC50 (Cytochrome P450 2D6): < 4.70
pIC50 (Cytochrome P450 1A2 [12]): < 4.70
pIC50 (Cytochrome P450 2C9): < 4.70
pIC50 [3]: 8.00
Ratio EC50 [13]: > 10
Drug metabolism [14]: 57 pmol/min/mg
pIC50 (Cytochrome P450 2C19): < 4.70
pIC50 (Cytochrome P450 3A4 [15]): < 4.70
Compound: O=C(O)CNc1cccc(CN(Cc2ccc(-n3cccn3)cc2)S(=O)(=O)c2cccnc2)n1 [OMIDENEPAG]
Activity (Cynomolgus monkey [9]): Active

pIC50 [6]: < 5.00
pIC50 [8]: < 5.00
pIC50 [2]: < 5.00
Papp at 5 h, 100 µM [11]: 28 ×10⁻⁶ cm/s
pIC50 [3]: 5.38
Compound: CC(C)OC(=O)CNc1cccc(CN(Cc2ccc(-n3cccn3)cc2)S(=O)(=O)c2cccnc2)n1 [OMIDENEPAG ISOPROPYL]
Activity (Cynomolgus monkey [16]): Active
Activity (Cynomolgus monkey [17]): Dose-dependent effect

pEC50 [1]: 7.89
Compound: CCC1(c2ccc(CN(Cc3cccc(NCC(=O)O)n3)S(=O)(=O)c3cccnc3)cc2)CCC1

pEC50 [1]: 7.04
Compound: CC(C)(C)c1ccc(CN(Cc2cccc(NCC(=O)O)n2)S(C)(=O)=O)cc1

pEC50 [1]: 7.35
Compound: CC(C)(C)c1ccc(CN(Cc2cccc(NCC(=O)O)n2)S(=O)(=O)c2ccccc2F)cc1

pEC50 [1]: 7.54
Compound: O=C(O)CNc1cccc(CN(Cc2ccc(C3CCCCC3)cc2)S(=O)(=O)c2cccnc2)n1

pEC50 [1]: < 6.00
Compound: CC(C)(C)c1ccc(CN(Cc2cc(NCC(=O)O)ccn2)S(=O)(=O)c2cccnc2)cc1

pEC50 [1]: 6.96
Compound: CC(C)(C)c1cccc(CN(Cc2cccc(NCC(=O)O)n2)S(=O)(=O)c2cccnc2)c1

pEC50 [1]: 7.46
Compound: O=C(O)CNc1cccc(CN(Cc2ccc(-c3ccc(F)cc3)cc2)S(=O)(=O)c2cccnc2)n1

pEC50 [1]: 7.74
Compound: CC(C)C1(c2ccc(CN(Cc3cccc(NCC(=O)O)n3)S(=O)(=O)c3cccnc3)cc2)CC1

pEC50 [1]: 7.08
Compound: CC(C)(C)c1ccc(CN(Cc2cccc(NCCC(=O)O)n2)S(=O)(=O)c2cccnc2)cc1

pEC50 [1]: < 6.00
Compound: CC(C)(C)c1ccc(CN(Cc2ccnc(NCC(=O)O)c2)S(=O)(=O)c2cccnc2)cc1
